Assay results published in ChEMBL document CHEMBL1828613, “Optimization of cellular activity of G9a inhibitors 7-aminoalkoxy-quinazolines” (J Med Chem, 2011).

Assays:
[1] = system: MDA-MB-231; assay: Cytotoxicity against human MDA-MB-231 cells assessed as cell viability after 48 hrs by MTT assay; format: functional, cell-based; settings: MDA-MB-231, 48 h
[2] = molecular target: T1, Histone-lysine N-methyltransferase EHMT1 (Homo sapiens, UniProt Q9H9B1); assay: Inhibition of GLP assessed as hydrolysis of S-adenosyl-L-homocysteine after 2 mins by SAHH-coupled fluorescence assay
T1 sequence (Q9H9B1 whole entry): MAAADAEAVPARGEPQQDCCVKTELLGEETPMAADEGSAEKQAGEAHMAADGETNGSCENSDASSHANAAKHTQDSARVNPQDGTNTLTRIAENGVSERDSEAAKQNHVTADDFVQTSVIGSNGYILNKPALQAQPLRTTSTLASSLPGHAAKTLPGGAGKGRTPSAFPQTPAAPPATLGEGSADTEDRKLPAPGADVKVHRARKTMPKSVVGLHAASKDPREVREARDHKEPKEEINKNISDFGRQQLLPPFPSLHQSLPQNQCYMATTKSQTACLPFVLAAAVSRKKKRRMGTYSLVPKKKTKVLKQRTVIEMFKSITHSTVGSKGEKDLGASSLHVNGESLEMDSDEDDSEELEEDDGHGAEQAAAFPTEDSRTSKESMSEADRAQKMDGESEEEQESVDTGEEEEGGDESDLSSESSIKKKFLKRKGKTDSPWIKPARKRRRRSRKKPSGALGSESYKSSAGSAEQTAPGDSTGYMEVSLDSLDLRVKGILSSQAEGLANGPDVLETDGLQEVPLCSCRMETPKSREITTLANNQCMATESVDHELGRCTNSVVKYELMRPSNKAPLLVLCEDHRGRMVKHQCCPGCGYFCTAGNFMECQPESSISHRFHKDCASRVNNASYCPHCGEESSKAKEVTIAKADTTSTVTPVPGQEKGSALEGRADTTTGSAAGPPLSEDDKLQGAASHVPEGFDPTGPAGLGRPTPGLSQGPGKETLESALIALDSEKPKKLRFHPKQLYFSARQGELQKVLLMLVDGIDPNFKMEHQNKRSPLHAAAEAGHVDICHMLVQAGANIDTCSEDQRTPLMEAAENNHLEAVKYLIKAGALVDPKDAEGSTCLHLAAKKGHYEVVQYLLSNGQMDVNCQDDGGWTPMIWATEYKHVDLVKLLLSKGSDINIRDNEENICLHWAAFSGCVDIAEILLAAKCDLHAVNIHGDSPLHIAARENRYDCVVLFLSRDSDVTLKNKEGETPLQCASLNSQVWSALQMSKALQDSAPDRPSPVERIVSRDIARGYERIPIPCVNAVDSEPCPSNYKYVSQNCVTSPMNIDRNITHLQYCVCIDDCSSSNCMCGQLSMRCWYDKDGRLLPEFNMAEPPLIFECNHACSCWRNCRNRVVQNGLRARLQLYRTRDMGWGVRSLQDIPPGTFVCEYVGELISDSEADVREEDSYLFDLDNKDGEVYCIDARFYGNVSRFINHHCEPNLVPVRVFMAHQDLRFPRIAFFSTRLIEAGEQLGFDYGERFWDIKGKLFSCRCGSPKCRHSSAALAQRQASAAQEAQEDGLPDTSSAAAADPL
Summary of the method: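 GLP at 100 nM was tested by SAHH/adenosine deaminase/ThioGlo coupling in pH 7.5 potassium phosphate buffer with EDTA, MgCl2, Triton X-100 and 25 μM SAM. Inhibitor (4 nM–16 μM) was preincubated 2 min before adding 20 μM H3(1–25). Fluorescence rise (360/528 nm) was tracked 20 min and background-subtracted. IC50 from two independent experiments.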

[3] = molecular target: T2, Histone-lysine N-methyltransferase SETD7 (Homo sapiens, UniProt Q8WTS6); assay: Inhibition of SETD7 assessed as hydrolysis of S-adenosyl-L-homocysteine after 2 mins by SAHH-coupled fluorescence assay
T2 sequence (Q8WTS6 whole entry): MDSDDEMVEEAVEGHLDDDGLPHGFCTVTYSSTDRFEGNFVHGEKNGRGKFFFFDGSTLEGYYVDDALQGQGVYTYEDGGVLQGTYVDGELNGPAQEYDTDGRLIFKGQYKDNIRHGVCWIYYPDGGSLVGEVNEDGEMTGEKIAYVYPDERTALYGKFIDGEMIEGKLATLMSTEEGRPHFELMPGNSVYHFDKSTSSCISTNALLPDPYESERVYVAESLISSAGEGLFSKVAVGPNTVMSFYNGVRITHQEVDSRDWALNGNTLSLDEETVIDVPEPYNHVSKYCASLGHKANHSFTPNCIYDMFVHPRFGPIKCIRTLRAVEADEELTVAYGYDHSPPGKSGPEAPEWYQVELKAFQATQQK
Summary of the method: (§1)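 Same coupled ThioGlo readout (25 mM potassium phosphate pH 7.5, 25 μM SAM, 5 μM SAHH, adenosine deaminase), 4 nM–16 μM inhibitor with 2 min preincubation, 20 min fluorescence at 360/528 nm. Enzyme and substrate by target: SETD7 200 nM with 100 μM H3(1–25); SETD8 250 nM with 500 μM H4(1–24); SUV39H2 100 nM with 200 μM H3K9Me1(1–15).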

[4] = molecular target: Protein arginine N-methyltransferase 3 (Homo sapiens, UniProt O60678); assay: Inhibition of PRMT3 assessed as hydrolysis of S-adenosyl-L-homocysteine after 2 mins by SAHH-coupled fluorescence assay
Summary of the method: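 Enzyme-coupled fluorescence readout. Methyltransfer product SAH is converted to homocysteine by SAHH in the presence of adenosine deaminase, and homocysteine is detected with the thiol-sensitive dye ThioGlo. Buffer is 25 mM potassium phosphate pH 7.5 with 1 mM EDTA, 2 mM MgCl2 and 0.01% Triton X-100, plus 5 μM SAHH, 0.3 U/mL deaminase, 25 μM SAM and 15 μM ThioGlo. PRMT3 is at 500 nM. Inhibitor (4 nM–16 μM) is preincubated 2 min, then 10 μM H4(1–24) peptide starts the reaction. Fluorescence is followed for 20 min at ex 360/em 528 nm and background-corrected. IC50 is fitted from two independent experiments.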

[5] = molecular target: T3, N-lysine methyltransferase KMT5A (Homo sapiens, UniProt Q9NQR1); assay: Inhibition of SETD8 assessed as hydrolysis of S-adenosyl-L-homocysteine after 2 mins by SAHH-coupled fluorescence assay; summary of the method: as §1
T3 sequence (Q9NQR1 whole entry): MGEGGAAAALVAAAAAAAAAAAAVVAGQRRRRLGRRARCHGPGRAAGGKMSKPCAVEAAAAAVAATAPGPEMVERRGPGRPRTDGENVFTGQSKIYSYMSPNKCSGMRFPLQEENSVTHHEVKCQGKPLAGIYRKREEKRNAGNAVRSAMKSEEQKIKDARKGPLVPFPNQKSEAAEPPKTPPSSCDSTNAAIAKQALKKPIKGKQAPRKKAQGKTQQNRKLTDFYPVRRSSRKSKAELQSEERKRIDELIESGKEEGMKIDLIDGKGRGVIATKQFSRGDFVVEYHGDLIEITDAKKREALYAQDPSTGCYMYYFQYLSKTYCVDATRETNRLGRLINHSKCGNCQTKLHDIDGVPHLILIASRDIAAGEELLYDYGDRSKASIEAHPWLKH

[6] = molecular target: Histone-lysine N-methyltransferase SUV39H2 (Homo sapiens, UniProt Q9H5I1); assay: Inhibition of SUV39H2 assessed as hydrolysis of S-adenosyl-L-homocysteine after 2 mins by SAHH-coupled fluorescence assay; summary of the method: as §1
Histone-lysine N-methyltransferase SUV39H2, sequence (Q9H5I1 whole entry): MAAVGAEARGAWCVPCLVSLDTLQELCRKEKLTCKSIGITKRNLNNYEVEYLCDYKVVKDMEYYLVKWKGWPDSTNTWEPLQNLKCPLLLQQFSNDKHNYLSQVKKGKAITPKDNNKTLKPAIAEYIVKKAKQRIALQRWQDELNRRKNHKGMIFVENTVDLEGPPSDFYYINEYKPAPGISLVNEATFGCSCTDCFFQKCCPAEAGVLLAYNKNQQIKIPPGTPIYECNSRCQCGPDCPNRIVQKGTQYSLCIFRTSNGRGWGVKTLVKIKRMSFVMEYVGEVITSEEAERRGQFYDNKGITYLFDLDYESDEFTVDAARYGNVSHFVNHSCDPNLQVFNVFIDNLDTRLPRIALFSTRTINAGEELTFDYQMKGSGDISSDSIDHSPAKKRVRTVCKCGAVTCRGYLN

Protein arginine N-methyltransferase 3, sequence (O60678 whole entry): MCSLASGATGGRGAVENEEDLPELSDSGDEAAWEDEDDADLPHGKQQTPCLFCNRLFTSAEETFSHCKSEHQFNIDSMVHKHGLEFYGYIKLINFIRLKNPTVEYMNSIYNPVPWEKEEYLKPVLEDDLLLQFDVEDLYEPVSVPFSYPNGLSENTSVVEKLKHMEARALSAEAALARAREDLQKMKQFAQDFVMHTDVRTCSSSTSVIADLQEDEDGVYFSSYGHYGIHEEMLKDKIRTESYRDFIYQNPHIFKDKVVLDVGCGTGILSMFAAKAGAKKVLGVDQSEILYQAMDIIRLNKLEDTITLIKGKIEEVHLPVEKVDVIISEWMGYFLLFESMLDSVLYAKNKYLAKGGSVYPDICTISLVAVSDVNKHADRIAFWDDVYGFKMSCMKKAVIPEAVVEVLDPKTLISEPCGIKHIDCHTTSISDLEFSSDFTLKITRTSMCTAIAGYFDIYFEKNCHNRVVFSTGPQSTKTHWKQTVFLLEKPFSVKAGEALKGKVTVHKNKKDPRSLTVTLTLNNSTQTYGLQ

- IC50 [2]: < 0.015 µM
- IC50 [3]: > 10 µM
- IC50 [4]: > 10 µM
- IC50 [5]: > 10 µM
- IC50 [6]: > 10 µM
Structure (SMILES): COc1cc2c(NC3CCN(C4CCCCC4)CC3)nc(N3CCCN(C(C)C)CC3)nc2cc1OCCCN1CCCCC1
- EC50 [1]: 3.3 µM
